In ChEMBL document CHEMBL1141892, “Syntheses and properties of the major hydroxy metabolites in humans of blonanserin AD-5423, a novel antipsychotic agent” (Bioorg Med Chem Lett, 2005):
pKi: −log10 of the molar value.

How the values were obtained:
[1] = biological target: 5-hydroxytryptamine receptor 2A (Homo sapiens, UniProt P28223); assay: In vitro binding affinity against recombinant human 5-hydroxytryptamine 2A receptor […]
Summary of the method: (§1)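 Affinities are Ki values (nM) at human D2L and human 5-HT2A receptors, reported as mean ± SEM of three independent experiments.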

[2] = biological target: D(2) dopamine receptor (Homo sapiens, UniProt P14416); assay: In vitro binding affinity against recombinant human dopamine receptor D2L […]; summary of the method: as §1
Sequence of D(2) dopamine receptor (P14416 whole entry): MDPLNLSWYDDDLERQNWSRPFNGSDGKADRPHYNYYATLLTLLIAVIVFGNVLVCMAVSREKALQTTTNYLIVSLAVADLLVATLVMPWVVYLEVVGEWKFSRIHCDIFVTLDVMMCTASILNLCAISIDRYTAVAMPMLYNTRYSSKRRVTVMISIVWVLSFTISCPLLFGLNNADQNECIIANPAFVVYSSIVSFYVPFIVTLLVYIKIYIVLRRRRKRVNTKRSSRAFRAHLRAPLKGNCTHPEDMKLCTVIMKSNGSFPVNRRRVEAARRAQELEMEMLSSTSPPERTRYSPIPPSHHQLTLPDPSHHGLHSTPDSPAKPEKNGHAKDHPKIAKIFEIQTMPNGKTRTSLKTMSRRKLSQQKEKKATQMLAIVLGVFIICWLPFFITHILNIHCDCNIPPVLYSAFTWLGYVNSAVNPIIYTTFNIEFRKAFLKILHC

Sequence of 5-hydroxytryptamine receptor 2A (P28223 whole entry): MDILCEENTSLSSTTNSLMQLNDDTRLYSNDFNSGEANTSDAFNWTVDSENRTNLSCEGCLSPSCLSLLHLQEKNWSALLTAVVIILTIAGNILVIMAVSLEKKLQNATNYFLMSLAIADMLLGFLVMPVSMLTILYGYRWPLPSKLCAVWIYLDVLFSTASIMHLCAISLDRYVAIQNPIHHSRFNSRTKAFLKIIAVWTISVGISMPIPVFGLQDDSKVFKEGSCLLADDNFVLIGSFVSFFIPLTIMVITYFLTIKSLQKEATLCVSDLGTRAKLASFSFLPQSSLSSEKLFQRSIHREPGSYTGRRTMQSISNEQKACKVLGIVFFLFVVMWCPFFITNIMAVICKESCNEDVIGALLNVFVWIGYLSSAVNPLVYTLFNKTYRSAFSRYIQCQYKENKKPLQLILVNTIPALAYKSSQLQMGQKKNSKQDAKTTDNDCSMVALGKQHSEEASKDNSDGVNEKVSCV

Q: What does the source list for CCN1CCN(c2cc(-c3ccc(F)cc3)c3c(n2)CC[C@@H](O)CCC3)CC1?
A: pKi [1]: 7.75; pKi [2]: 7.92

Q: With CCN1CCN(c2cc(-c3ccc(F)cc3)c3c(n2)CCC[C@@H](O)CC3)CC1 as the compound, how does the pKi [1] read?
A: 7.83

Q: What about the pKi [2] of the same compound?
A: 8.21

Q: CCN1CCN(c2cc(-c3ccc(F)cc3)c3c(n2)CC[C@H](O)CCC3)CC1 was tested. Which pKi [1] did it give?
A: 8.01

Q: What about the pKi [2] of the same compound?
A: 8.44

Q: How did the pKi [1] turn out when CCN1CCN(c2cc(-c3ccc(F)cc3)c3c(n2)CCC[C@H](O)CC3)CC1 was run?
A: 7.73

Q: And the pKi [2]?
A: 7.67

Q: How did the pKi [1] turn out when CCN1CCN(c2cc(-c3ccc(F)cc3)c3c(n2)CCCCCC3)CC1 [BLONANSERIN] was run?
A: 9.09

Q: What about the pKi [2] of the same compound?
A: 9.85
